According to ChEMBL document CHEMBL1147480, “Synthesis, absolute stereochemistry and molecular design of the new antifungal and antibacterial antibiotic produced by Streptomyces sp.201” (2004):
In brackets after ≈: the same amount, converted by molar mass.

How the values were obtained:
Format in all cases: functional
Thanatephorus cucumeris = assay: Minimum fungicidal concentration required against Rhizoctonia solani
Procedure, shortened: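 Tube assay in molten M2 agar (g/L: yeast extract 5.00, NaCl 10.00, KH2PO4 0.10, MgSO4·7H2O 0.05, dextrose 10.00, agar 15.0, pH 7.1). Stock in sulfoxide solvent, diluted in phosphate buffer pH 7.4 and culture broth; final 1–600 µg/mL. Spore suspension in Ringer's solution, 3×10^5 CFU/mL; 35 °C, 48 h. MFC = lowest concentration killing 95% of inoculum.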

[1] = test system: Mycobacterium tuberculosis; assay: Minimum inhibitory concentration required for antibacterial activity against Mycobacterium tuberculosis
Procedure, shortened: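 Tube dilution in M-33 broth (yeast extract, tryptone, glucose, pH 7.0; 5 mL final volume). Test agent was diluted in phosphate buffer pH 7.4 and broth to a final 1–600 µg/mL. Inoculum was 3×10^5 CFU/mL prepared in Ringer's solution, incubated at 35 °C for 120 h. Clear tubes were subcultured (10 µL) on agar at 35 °C and examined under a microscope for growth.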

Bacillus subtilis = assay: Minimum inhibitory concentration required for antibacterial activity against Bacillus subtilis
Procedure, shortened: (§1)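 Broth tube dilution in nutrient broth (5 mL final volume). The compound was diluted in phosphate buffer pH 7.4 and culture broth to final concentrations of 1–600 µg/mL. Inoculum was adjusted to 3×10^5 CFU/mL in Ringer's solution, then incubated at 35 °C for 24 h. Tubes without visible growth were subcultured (10 µL) onto agar plates at 35 °C and checked microscopically for growth.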

Proteus vulgaris = assay: Minimum inhibitory concentration required for antibacterial activity against Proteus vulgaris; procedure, shortened: as §1
Escherichia coli = assay: Minimum inhibitory concentration required for antibacterial activity against Escherichia coli
Procedure, shortened: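 Broth tube dilution in nutrient broth; stock in sulfoxide solvent, diluted in phosphate buffer pH 7.4 and culture broth to final 1–600 µg/mL. Inoculum in Ringer's solution, 3×10^5 CFU/mL; 35 °C for 24 h. Tubes without visible growth subcultured (10 µL) onto agar plates at 35 °C, growth checked by microscope.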

Compound: CCCCCCCOC(=O)c1ccncc1 [ISONICOTINIC ACID HEPTYL ESTER]
- MFC (Thanatephorus cucumeris): 15 µg/mL (≈ 67.8 µM)
- MIC [1]: 16 µg/mL (≈ 72.3 µM)
- MIC (Bacillus subtilis): 24 µg/mL (≈ 108 µM)
- MIC (Proteus vulgaris): 16 µg/mL (≈ 72.3 µM)
- MIC (Escherichia coli): 16 µg/mL (≈ 72.3 µM)

Compound: CCCCC[C@H](C)COC(=O)c1ccncc1 [(S)-2-METHYLHEPTYL ISONICOTINATE]
- MFC (Thanatephorus cucumeris): 32 µg/mL (≈ 136 µM)
- MIC [1]: 14 µg/mL (≈ 59.5 µM)
- MIC (Bacillus subtilis): 20 µg/mL (≈ 85 µM)
- MIC (Proteus vulgaris): 14 µg/mL (≈ 59.5 µM)
- MIC (Escherichia coli): 40 µg/mL (≈ 170 µM)

Compound: CCCCCCOC(=O)c1ccncc1 [ISONICOTINIC ACID HEXYL ESTER]
- MFC (Thanatephorus cucumeris): 44 µg/mL (≈ 212 µM)
- MIC [1]: 24 µg/mL (≈ 116 µM)
- MIC (Bacillus subtilis): 50 µg/mL (≈ 241 µM)
- MIC (Proteus vulgaris): 36 µg/mL (≈ 174 µM)
- MIC (Escherichia coli): 35 µg/mL (≈ 169 µM)

Compound: CCCCOC(=O)c1ccncc1 [ISONICOTINIC ACID BUTYL ESTER]
- MFC (Thanatephorus cucumeris): 600 µg/mL (≈ 3350 µM)
- MIC [1]: 280 µg/mL (≈ 1560 µM)
- MIC (Bacillus subtilis): 600 µg/mL (≈ 3350 µM)
- MIC (Proteus vulgaris): 500 µg/mL (≈ 2790 µM)
- MIC (Escherichia coli): 500 µg/mL (≈ 2790 µM)

Compound: CCCCCOC(=O)c1ccncc1 [ISONICOTINIC ACID PENTYL ESTER]
- MFC (Thanatephorus cucumeris): 14 µg/mL (≈ 72.4 µM)
- MIC [1]: 10 µg/mL (≈ 51.7 µM)
- MIC (Bacillus subtilis): 20 µg/mL (≈ 103 µM)
- MIC (Proteus vulgaris): 14 µg/mL (≈ 72.4 µM)
- MIC (Escherichia coli): 20 µg/mL (≈ 103 µM)

Compound: CCCCC[C@@H](C)COC(=O)c1ccncc1 [ISONICOTINIC ACID 2-METHYL-HEPTYL ESTER]
- MFC (Thanatephorus cucumeris): 24 µg/mL (≈ 102 µM)
- MIC [1]: 10 µg/mL (≈ 42.5 µM)
- MIC (Bacillus subtilis): 16 µg/mL (≈ 68 µM)
- MIC (Proteus vulgaris): 6 µg/mL (≈ 25.5 µM)
- MIC (Escherichia coli): 30 µg/mL (≈ 127 µM)

Compound: CCCCCCCCOC(=O)c1ccncc1 [ISONICOTINIC ACID OCTYL ESTER]
- MFC (Thanatephorus cucumeris): 18 µg/mL (≈ 76.5 µM)
- MIC [1]: 8 µg/mL (≈ 34 µM)
- MIC (Bacillus subtilis): 16 µg/mL (≈ 68 µM)
- MIC (Proteus vulgaris): 6 µg/mL (≈ 25.5 µM)
- MIC (Escherichia coli): 12 µg/mL (≈ 51 µM)

Compound: CCCCCCCCCCCCCCCCCCOC(=O)c1ccncc1 [ISONICOTINIC ACID OCTADECYL ESTER]
- MFC (Thanatephorus cucumeris): 600 µg/mL (≈ 1600 µM)
- MIC [1]: 320 µg/mL (≈ 852 µM)
- MIC (Bacillus subtilis): 600 µg/mL (≈ 1600 µM)
- MIC (Proteus vulgaris): 500 µg/mL (≈ 1330 µM)
- MIC (Escherichia coli): 56 µg/mL (≈ 149 µM)
